What was measured:
[1] = Nonspecific protein binding, from recovery out of plasma and serum; type: in vitro ADME; conditions: result in words
Summary of the method: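 Test compound at 50 μM final (1% DMSO) in pooled female BALB/c mouse plasma or serum, or in human AB serum, incubated at 37 °C with gentle agitation. Aliquots taken at 0, 0.5, 1, 2, 8, 18 and 24 h were precipitated with CH3CN and centrifuged at 3000g for 10 min; supernatants were quantified by LCMS. Run in triplicate.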

[2] = system: KB nasopharyngeal tumor cells; conditions: in vitro cultured cells; from the literature, reference not given; cited from earlier work
CLL patient cells = assay: In vitro activity against CLL patient cells, summary statements over cell lines; type: cell-based, human; conditions: for in vitro activity against CLL patient cells: result in words
Summary of the method: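 Primary CLL cells from consented patients, cultured in RPMI with 10% FBS and test compound at designated concentrations for 48 h (37 °C, 5% CO2). Viability is the DiOC6+/PI− fraction relative to untreated or vehicle control. EC50 and SE come from dose–response curves.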

[3] = Phase II glucuronidation in mouse S9 fractions; type: in vitro ADME
[4] = Phase II glucuronidation in human S9 fractions; type: in vitro ADME
[5] = Phase I metabolism in mouse microsomes; type: in vitro ADME; conditions: 1 h incubation, 100 μM, NADPH
Summary of the method: (§1)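 Mouse or human microsomes (5 mg/mL protein final) in 0.1 M sodium phosphate pH 7.4 with 100 μM test compound (DMSO <1%), preincubated 5 min at 37 °C. Started with 1 mM NADPH and run 60 min at 37 °C. Stopped with MeOH and centrifuged; supernatant analysed by LCMS. Controls: zero time, no NADPH, boiled microsomes, and 7-ethoxycoumarin as CYP substrate.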

[6] = Phase I metabolism in human microsomes; type: in vitro ADME; conditions: 1 h incubation, 100 μM, NADPH
Summary of the method: as §1

CLL = conditions: read-out: EC50 against CLL; p53-independent activity; cited from earlier work
[7] = Stability in mouse plasma; type: in vitro ADME; conditions: female, BALB/c, mouse plasma (pooled)
Summary of the method: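 Test compound at 50 μM final (1% DMSO) in pooled plasma from female BALB/c mice or human AB serum. Incubated at 37 °C with gentle agitation. Samples taken at 0, 0.5, 1, 2, 8, 18 and 24 h. Proteins precipitated with CH3CN, vortexed and centrifuged (3000g, 10 min, room temperature); supernatant analysed by LCMS. Run in triplicate.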

[8] = system: CLL2 (CLL patient cell line); assay: In vitro cytotoxicity against primary CLL patient cells CLL2; type: cell-based, human; conditions: for EC50: read-out: antitumor EC50 CLL2, Table 3, SE ±0.01 μM
[9] = system: JVM-2 (ATCC leukemia cell line); assay: In vitro cytotoxicity against JVM-2; type: cell-based; conditions: read-out: antitumor EC50 JVM-2; Table 3; SE ±0.01 μM
HeLa cell line = assay: HeLa cell viability by the MTT method; type: cell-based; conditions: read-out: antitumor EC50 HeLa; Table 3; SE ±0.01 μM
[10] = system: CLL1 (CLL patient cell line); assay: In vitro cytotoxicity against primary CLL patient cells CLL1; type: cell-based, human; conditions: read-out: antitumor EC50 CLL1; Table 3; SE ±0.01 μM

In the case of `CN1C(=O)N[C@H]2[C@@H]3NC(=O)c4ccc(Br)n4[C@@H]3C[C@]21O` [1a, (−)-Agelastatin A], the nonspecific protein binding [1] is given as “relatively low”, the “IC50, growth of KB nasopharyngeal tumor cells” value [2] is given as 0.5–1 μg mL^–1 and the EC50 (CLL patient cells; read-out: EC50, CLL activity, range over the cell lines tested) is given as 0.11 to 0.31 µM. The formation of glucuronides [3] was “No formation of glucoronides was detected”, the formation of glucuronides [4] was “No formation of glucoronides was detected” and the “metabolism by cytochrome P450 enzymes, recovery from supernatant (LCMS)” value (“metabolism by cytochrome P450 enzymes” below) [5] was “quantitative recovery”. The “metabolism by cytochrome P450 enzymes” value [6] was “quantitative recovery” and the EC50 (CLL) was 0.06 to 0.1 µM.

For `CN1C(=O)N[C@H]2[C@@H]3NC(=O)c4ccc(Cl)n4[C@@H]3C[C@]21O` [1d, 13-Debromo-13-chloro-agelastatin A], the “in vitro activity against CLL patient cells” value (from here on “in vitro activity”) (CLL patient cells) was “nanomolar”.

In the case of `CN1C(=O)N[C@H]2[C@@H]3NC(=O)c4cc(Cl)c(Cl)n4[C@@H]3C[C@]21O` [1e, 13-Debromo-13,14-dichloro-agelastatin A], the “in vitro activity” value (CLL patient cells) is reported as “nanomolar”.

For `CN1C(=O)N[C@H]2[C@@H]3NC(=O)c4ccc(I)n4[C@@H]3C[C@]21O` [1g, 13-Debromo-13-iodo-agelastatin A], the “in vitro activity” value (CLL patient cells) was “nanomolar”.

In the case of `CN1C(=O)N[C@H]2[C@@H]3NC(=O)c4ccc(C(F)(F)F)n4[C@@H]3C[C@]21O` [1j, 13-Debromo-13-trifluoromethyl-agelastatin A], the nonspecific protein binding [1] is reported as “relatively low”, the recovery at 24 h, 50 μM [7] is reported as 65 to 90% and the “in vitro activity” value (CLL patient cells) is reported as “nanomolar”. The “metabolism by cytochrome P450 enzymes” value [5] was “quantitative recovery” and the “metabolism by cytochrome P450 enzymes” value [6] was “quantitative recovery”.

In the case of `CN1C(=O)N[C@H]2[C@@H]3NC(=O)c4ccc(C#N)n4[C@@H]3C[C@]21O` [1n, 13-Debromo-13-cyano-agelastatin A], the “in vitro activity” value (CLL patient cells) is reported as “nanomolar”.

With `CN1C(=O)N[C@H]2[C@@H]3NC(=O)c4cccn4[C@@H]3C[C@]21O` [1p, 13-Debromo-agelastatin A] the “loss of activity on removal of Br from C-13” value ([8]; compared with 1a) was 25 fold, the “metabolism by cytochrome P450 enzymes” value [5] was “near quantitative recovery” and the “metabolism by cytochrome P450 enzymes” value [6] was “near quantitative recovery”.

For `CCOc1ccc2ccc(=O)oc2c1` [7-ethoxycoumarin, reference compound], the “metabolism by cytochrome P450 enzymes” value [5] was “metabolized” and the “metabolism by cytochrome P450 enzymes” value [6] was “metabolized”.

For O-(2′-Methoxyethyl)-agelastatin A [4c], the EC50 [9] was 21.1 µM and the EC50 [8] was 9.39 µM.

With O-Methyl-agelastatin A [4b] the EC50 [9] was 429 µM, the EC50 (HeLa cell line) was 91.4 µM and the EC50 [8] was 28.8 µM. It also gave an EC50 [10] of 867 µM.

Reference: publication PMC4079331 (Journal of Medicinal Chemistry, 2014)
